Source: PubChem
Shown are actives, neighbours in structure and some others; about 2% of the full set was active somewhere.
LEDGF integ inh: blocks HIV-1 LEDGF/p75-dependent DNA integration; TR-FRET IN-LEDGF/p75 DNA integration, Eu/Cy5; inhibition, % at 3.7 µM; 0.64% of 370,000 active; AID 743269;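 active = inhibition above the screen-wide mean plus 3 SD, cut at about 13% in these data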;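 note: signal is the Cy5 over europium emission ratio at 671 and 618 nm; 0% = plate median of compound wells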
MBD2 inh: MBD2-methylated oligo binding inhibition; Q9UBB5; TR-FRET, MBD2 binding to methylated oligonucleotide; inhibition, % at 4.4 µM; 0.31% of 370,000 active; AID 686964; in the data active = inhibition above about 13%
Target sequence (Q9UBB5 whole entry, looked up): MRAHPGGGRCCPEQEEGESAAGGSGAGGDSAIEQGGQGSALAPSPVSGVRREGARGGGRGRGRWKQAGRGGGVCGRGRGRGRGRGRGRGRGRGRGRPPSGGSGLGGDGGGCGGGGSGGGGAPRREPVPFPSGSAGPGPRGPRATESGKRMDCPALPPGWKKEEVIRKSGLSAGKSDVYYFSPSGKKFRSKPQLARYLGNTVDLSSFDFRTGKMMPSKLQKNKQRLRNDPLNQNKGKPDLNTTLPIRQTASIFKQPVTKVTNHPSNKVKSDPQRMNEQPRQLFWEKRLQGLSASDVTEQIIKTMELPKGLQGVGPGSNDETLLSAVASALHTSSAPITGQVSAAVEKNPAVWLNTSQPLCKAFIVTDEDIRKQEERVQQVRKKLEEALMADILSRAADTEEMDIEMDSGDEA
UHRF1 binding: UHRF1 methyl-DNA binding inhibition. inhibition, % at 4.4 µM. UHRF1 binding to methylated oligo, TR-FRET. 0.75% of 370,000 active. Q96T88. AID 687016; in the data active = inhibition above about 21%;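 note: UHRF1 SRA domain binding a hemimethylated CpG hairpin DNA probe; 0% = median of test compound wells and 100% = reference inhibitor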
TDP2 inh: blocks human TDP2 phosphodiesterase activity; recombinant TDP2, T5PNP hydrolysis, p-nitrophenol absorbance 415 nm; inhibition, % at 12.8 µM; 0.34% of 370,000 active; AID 720702;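 active = inhibition above the mean of all tested compounds plus 3 SD, set per campaign, cut at about 25% in these data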;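 note: 0% = DMSO with enzyme and 100% = buffer with substrate but no TDP2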
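test system = human TDP2 enzyme | input = TDP2 enzyme at 120 nM final | medium = 50 mM Tris-HCl pH 7.5 with Mg2+, KCl, DTT, BSA | also added = T5PNP substrate, 5 mM | times = 2 h at 37 °C | technique = epi absorbance | benchmarks = high control without enzyme, low control DMSO plus TDP2 | replication = each compound tested once, singlicate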
ARFGAP1 inh: inhibitors of rat ARFGAP1 | inhibition, % at 16.5 µM | Q62848 | Arfgap1-stimulated ARF1 GTP hydrolysis, GDP FP detection | AID 651572 | 0.26% of 360,000 active;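 active = inhibition above a per-plate limit, mean inhibition of low control wells plus 3 SD, cut at about 25% in these data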;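 note: 0% = DMSO wells with enzyme and 100% = wells lacking Arfgap1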
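Replicates: Single well per compound | Assay system: Truncated rat Arfgap1 GAP domain | Control set: No-Arfgap1 wells (100%) versus DMSO full-reaction wells (0%) | Times: Enzyme reaction 120 min at 25 °C after 20 min preincubation | Reagent: Human ARF1(Δ1-17)-GTP substrate | Measured by: Tracer-displacement fluorescence polarization with EDTA stop, 620/688 nm | Measure: Percent inhibition of Arfgap1-stimulated GTP hydrolysis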
ASAP1 inh: inhibitors of human ASAP1 ArfGAP activity; 0.19% of 360,000 active; Q9ULH1; AID 624377; ASAP1-stimulated ARF1 GTP hydrolysis, GDP FP detection; inhibition, % at 16.5 µM; in the data active = inhibition above about 25%;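 note: 0% = vehicle with enzyme and substrate and 100% = no enzyme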
IN multimer up: HIV-1 integrase multimerization activation, counter-screen; TR-FRET HIV-1 integrase multimerization, biochemical; 17% of 2,000 active; shares compounds with LEDGF integ inh; AID 1053131; activation, % at 7.7 µM; in the data active = activation above about 8.9%
TRFRET interf: TR-FRET optical interference, LEDGF/p75 integration counter-screen; shares compounds with LEDGF integ inh; TR-FRET optical interference counterscreen, HIV-1 IN multimerization; inhibition, % at 7.7 µM; 2,000 tested, under 10 active;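 active = inhibition above the mean over all tested compounds plus 3 SD, which no compound reached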;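 note: 0% = integrase with antibodies and DMSO and 100% = antibodies without integrase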
IN-LEDGF confirm: confirmation of HIV-1 LEDGF/p75-dependent integration inhibitors. 36% of 2,000 active. inhibition, % at 3.7 µM. TR-FRET LEDGF/p75-dependent HIV-1 integration, biochemical. AID 1053136. shares compounds with LEDGF integ inh; in the data active = inhibition above about 14%
The depositor's hits bear a star.

Screening CCCCCc1c(O)nc(SCC(=O)NCC2CCCO2)[nH]c1=O (centres undefined) returned LEDGF integ inh 34*, MBD2 inh -1, UHRF1 binding -1, TDP2 inh 4, ARFGAP1 inh -4, ASAP1 inh -11, IN multimer up 1, TRFRET interf -5 and IN-LEDGF confirm 4.
For COc1ccc(NC(=S)NCc2ccccc2)c(OC)c1 the results were LEDGF integ inh -4, MBD2 inh 6, UHRF1 binding 1, TDP2 inh 0, ARFGAP1 inh -1 and ASAP1 inh -3.
`CC(=O)NS(=O)(=O)c1ccc(NC(=O)/C=C/c2ccco2)cc1` gave LEDGF integ inh 30*, MBD2 inh 3, UHRF1 binding 29*, TDP2 inh 3, ARFGAP1 inh -10, ASAP1 inh -9, IN multimer up 3, TRFRET interf -13 and IN-LEDGF confirm 26*.
CCCC(=O)Nc1ccc(N2CCCCC2)cc1 was read as LEDGF integ inh 2, MBD2 inh 2, UHRF1 binding 9, TDP2 inh -14, ARFGAP1 inh 3 and ASAP1 inh 6.
COC(=O)[C@]12C[C@H](CC(=O)N3CCC(c4ccccc4)CC3)C(=O)N(Cc3ccco3)C1=C[C@H](C(C)(C)C)O[C@@H]2C was read as LEDGF integ inh -2, MBD2 inh 2, UHRF1 binding 2 and TDP2 inh -8.
For COC(=O)C1=C(CCc2ccccc2)NC(=O)NC1c1ccc(Cl)cc1 (centres undefined) the results were LEDGF integ inh 18*, MBD2 inh -2, UHRF1 binding 0, TDP2 inh 1, ARFGAP1 inh 4, ASAP1 inh -2, IN multimer up 2, TRFRET interf -5 and IN-LEDGF confirm -7.
For c1coc(-c2ccnc3nc(-n4cccc4)nn23)c1 the results were LEDGF integ inh 17*, MBD2 inh 6, UHRF1 binding -6, TDP2 inh -5, ARFGAP1 inh -5, ASAP1 inh 6, IN multimer up 1, TRFRET interf -5 and IN-LEDGF confirm 8.
COC1=C[C@H](C(=O)NCc2ccc(Br)cc2)[C@H](C)[C@@H](c2ccccc2)CC1=O was read as LEDGF integ inh 22*, MBD2 inh 1, UHRF1 binding 2, TDP2 inh -5, IN multimer up 0, TRFRET interf -1 and IN-LEDGF confirm -10.
For COc1ccc(C(C)(NC(C)=O)c2nc(-c3cccc(C(F)(F)F)c3)cs2)cc1 (centres undefined) the results were LEDGF integ inh 16*, MBD2 inh 0, UHRF1 binding -1, TDP2 inh -2, ARFGAP1 inh -7, ASAP1 inh 3, IN multimer up -1, TRFRET interf 3 and IN-LEDGF confirm -9.
`O=C1O[C@@H](c2ccc(O)cc2)Cc2cccc(O)c21` gave LEDGF integ inh -3, MBD2 inh -1, UHRF1 binding 0, TDP2 inh -11, ARFGAP1 inh -2 and ASAP1 inh 11.
Screening COc1ccc(NC(=S)N(CCCN2CCC(C)CC2)Cc2cccs2)cc1 returned LEDGF integ inh 1, MBD2 inh 1, UHRF1 binding -2, TDP2 inh 3, ARFGAP1 inh -3 and ASAP1 inh -17.
For Cc1cc(C)c(OCC(=O)OCC(=O)NCc2cccs2)c(C)c1 the results were LEDGF integ inh -3, MBD2 inh 2, UHRF1 binding -4, TDP2 inh -1, ARFGAP1 inh 4 and ASAP1 inh 10.
